{"source": "ChEMBL document CHEMBL3272327", "about": "“Hypocholesterolemic activity of 1,3-bis(substituted phenoxy)-2-propanones” (J Med Chem, 1976)", "key": {"Rattus norvegicus [1]": {"system": "Rattus norvegicus", "assay": "Hypocholesterolemic activity in rat assessed as [14C]palmitic acid level in vas deferens at 10 mg/kg/day administered for 1 week measured after 22 hrs on day 7 by scintillation counting analysis (reference value: 0.23 +/- 0.05%)", "type": "functional", "how_it_was_run": "(§1)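 Male Sprague-Dawley rats on lab chow dosed orally once daily for 1 week at 10 mg/kg/day, suspended in 1% CMC, or given vehicle alone. On day 7, 5 μCi [1-14C]palmitic acid given orally. Killed after 22 hr; organs made into 10% water homogenates. Aliquots of 0.1 cc of homogenate, urine, blood or feces were digested and scintillation counted. Output is % of dose per tissue, N = 6.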"}, "Rattus norvegicus [2]": {"system": "Rattus norvegicus", "assay": "Effect on liver weight in rat at 50 mg/kg/day administered for 16 days measured 24 hrs after last drug dosage relative to total body weight (reference value: 4.22 +/- 0.29%)", "type": "ADME, organism-based", "settings": "in vivo"}, "Rattus norvegicus [3]": {"system": "Rattus norvegicus", "assay": "Effect on food intake in rat at 1 mg/kg/day measured during first week (reference value: 19.1 +/- 1.7 gms)", "type": "ADME, organism-based", "settings": "in vivo", "how_it_was_run": "(§2)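 Male rats dosed orally at 1, 5, 10 or 50 mg/kg/day in 1% CMC. Average food intake in grams per rat per week measured over a 2-week period, first and second weeks reported separately. N = 8, Student's t test against the 1% CMC control.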"}, "Rattus norvegicus [4]": {"system": "Rattus norvegicus", "assay": "Effect on liver weight in rat at 10 mg/kg/day administered for 16 days measured 24 hrs after last drug dosage relative to total body weight (reference value: 4.22 to 4.54%)", "type": "ADME, organism-based", "settings": "in vivo"}, "Rattus norvegicus [5]": {"system": "Rattus norvegicus", "assay": "Effect on testes weight in rat at 1 mg/kg/day administered for 16 days measured 24 hrs after last drug dosage relative to total body weight (reference value: 1.08 +/- 0.08%)", "type": "ADME, organism-based, Testis", "settings": "in vivo"}, "Rattus norvegicus [6]": {"system": "Rattus norvegicus", "assay": "Effect on liver weight in rat at 5 mg/kg/day administered for 16 days measured 24 hrs after last drug dosage relative to total body weight (reference value: 4.22 +/- 0.29%)", "type": "ADME, organism-based", "settings": "in vivo"}, "Rattus norvegicus [7]": {"system": "Rattus norvegicus", "assay": "Effect on testes weight in rat at 50 mg/kg/day administered for 16 days measured 24 hrs after last drug dosage relative to total body weight (reference value: 1.08 +/- 0.08%)", "type": "ADME, organism-based, Testis", "settings": "in vivo"}, "Rattus norvegicus [8]": {"system": "Rattus norvegicus", "assay": "Effect on heart weight in rat at 50 mg/kg/day administered for 16 days measured 24 hrs after last drug dosage relative to total body weight (reference value: 0.37 +/- 0.04%)", "type": "ADME, organism-based", "settings": "in vivo"}, "Rattus norvegicus [9]": {"system": "Rattus norvegicus", "assay": "Hypocholesterolemic activity in rat assessed as [14C]cholesterol level in urine at 10 mg/kg/day administered for 1 week measured after 22 hrs on day 7 by scintillation counting analysis (reference value: 0.14 +/- 0.06%)", "type": "functional", "how_it_was_run": "(§3)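 Male rats were dosed orally for 1 week (10 mg/kg/day) or with 1% CMC. On day 7 they received 5 μCi [4-14C]cholesterol orally and were killed after 22 hr. Organs were homogenized (10% in water); 0.1-cc aliquots of homogenate, urine, blood or feces were digested with Protosol. Samples were counted in toluene/Triton X-100 (2:1) scintillant with 0.4% PPO and 0.01% POPOP. Results are % of dose per tissue, N = 6.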"}, "Rattus norvegicus [10]": {"system": "Rattus norvegicus", "assay": "Increase in lipase level in rat serum at 10 mg/kg/day administered for 16 days relative to control", "type": "functional", "how_it_was_run": "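Male Sprague-Dawley rats on rodent chow and water ad libitum; compound suspended in 1% CMC-H2O, 10 mg/kg/day by oral intubation, dose set from weekly weights; controls given 1% CMC. Serum lipase measured with a commercial serum lipase kit after 16 days of dosing; value given as percent of control, N = 8; p by Student's t test.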"}, "Rattus norvegicus [11]": {"system": "Rattus norvegicus", "assay": "Hypocholesterolemic activity in rat assessed as [14C]cholesterol level in brain at 10 mg/kg/day administered for 1 week measured after 22 hrs on day 7 by scintillation counting analysis (reference value: 0.12 +/- 0.04%)", "type": "functional", "how_it_was_run": "as §3"}, "Rattus norvegicus [12]": {"system": "Rattus norvegicus", "assay": "Effect on kidney weight in rat at 10 mg/kg/day administered for 16 days measured 24 hrs after last drug dosage relative to total body weight (reference value: 0.92 to 0.96%)", "type": "ADME, organism-based", "settings": "in vivo"}, "Rattus norvegicus [13]": {"system": "Rattus norvegicus", "assay": "Effect on vas deferens and epididymis weight in rat at 5 mg/kg/day administered for 16 days measured 24 hrs after last drug dosage relative to total body weight (reference value: 0.22 +/- 0.04%)", "type": "ADME, organism-based", "settings": "in vivo"}, "Rattus norvegicus [14]": {"system": "Rattus norvegicus", "assay": "Hypocholesterolemic activity in rat assessed as [14C]palmitic acid level in large intestine at 10 mg/kg/day administered for 1 week measured after 22 hrs on day 7 by scintillation counting analysis (reference value: 3.46 +/- 1.25%)", "type": "functional", "how_it_was_run": "as §1"}, "Rattus norvegicus [15]": {"system": "Rattus norvegicus", "assay": "Hypocholesterolemic activity in [14C]palmitic acid-treated rat assessed as increase in free fatty acid accumulation in liver at 10 mg/kg/day administered for 1 week by scintillation counting analysis", "type": "functional"}, "Rattus norvegicus [16]": {"system": "Rattus norvegicus", "assay": "Hypocholesterolemic activity in rat assessed as [14C]palmitic acid level in small intestine at 10 mg/kg/day administered for 1 week measured after 22 hrs on day 7 by scintillation counting analysis (reference value: 4.43 +/- 1.43%)", "type": "functional", "how_it_was_run": "as §1"}, "Rattus norvegicus [17]": {"system": "Rattus norvegicus", "assay": "Hypocholesterolemic activity in rat assessed as [14C]cholesterol level in lung at 10 mg/kg/day administered for 1 week measured after 22 hrs on day 7 by scintillation counting analysis (reference value: 1.99 +/- 1.18%)", "type": "functional", "how_it_was_run": "as §3"}, "Rattus norvegicus [18]": {"system": "Rattus norvegicus", "assay": "Effect on heart weight in rat at 5 mg/kg/day administered for 16 days measured 24 hrs after last drug dosage relative to total body weight (reference value: 0.37 +/- 0.04%)", "type": "ADME, organism-based", "settings": "in vivo"}, "Rattus norvegicus [19]": {"system": "Rattus norvegicus", "assay": "Effect on vas deferens and epididymis weight in rat at 50 mg/kg/day administered for 16 days measured 24 hrs after last drug dosage relative to total body weight (reference value: 0.22 +/- 0.04%)", "type": "ADME, organism-based", "settings": "in vivo"}, "Rattus norvegicus [20]": {"system": "Rattus norvegicus", "assay": "Effect on adrenal gland weight in rat at 10 mg/kg/day administered for 16 days measured 24 hrs after last drug dosage relative to total body weight (reference value: 0.015 +/- 0.003%)", "type": "ADME, organism-based", "settings": "in vivo"}, "Rattus norvegicus [21]": {"system": "Rattus norvegicus", "assay": "Effect on DNA content in rat liver at 10 mg/kg/day administered for 16 days (reference value: 100 +/- 25%)", "type": "ADME, organism-based", "settings": "in vivo, 384 h"}, "Rattus norvegicus [22]": {"system": "Rattus norvegicus", "assay": "Hypocholesterolemic activity in Sprague-Dawley rat assessed as serum cholesterol level at 50 mg/kg/day, po administered via intubation measured on day 4 by Liebermann-Burchard reaction (reference value: 100 +/- 7%)", "type": "functional"}, "Rattus norvegicus [23]": {"system": "Rattus norvegicus", "assay": "Effect on food intake in rat at 50 mg/kg/day measured during first week (reference value: 19.1 +/- 1.7 gms)", "type": "ADME, organism-based", "settings": "in vivo", "how_it_was_run": "as §2"}, "Rattus norvegicus [24]": {"system": "Rattus norvegicus", "assay": "Hypocholesterolemic activity in Sprague-Dawley rat assessed as serum cholesterol level at 10 mg/kg/day, po administered via intubation measured on day 4 by Liebermann-Burchard reaction (reference value: 100%)", "type": "functional"}, "Rattus norvegicus [25]": {"system": "Rattus norvegicus", "assay": "Hypocholesterolemic activity in Sprague-Dawley rat assessed as serum cholesterol level at 50 mg/kg/day, po administered via intubation measured on day 10 by Liebermann-Burchard reaction (reference value: 100 +/- 7%)", "type": "functional"}, "Rattus norvegicus [26]": {"system": "Rattus norvegicus", "assay": "Hypocholesterolemic activity in Sprague-Dawley rat assessed as serum cholesterol level at 5 mg/kg/day, po administered via intubation measured on day 4 by Liebermann-Burchard reaction (reference value: 100 +/- 7%)", "type": "functional"}, "Rattus norvegicus [27]": {"system": "Rattus norvegicus", "assay": "Effect on protein content in rat liver at 10 mg/kg/day administered for 16 days (reference value: 100 +/- 6%)", "type": "ADME, organism-based", "settings": "in vivo, 384 h"}}, "data": [{"smiles": "Cc1ccc(OCC(=O)COc2ccc(C)cc2)cc1", "values": [{"measurement": "Activity", "setting": "Rattus norvegicus [1]", "value": 0.5, "unit": "%"}, {"measurement": "Activity", "setting": "Rattus norvegicus [2]", "value": 4.57, "unit": "%"}, {"measurement": "Activity", "setting": "Rattus norvegicus [3]", "value": 19.2, "unit": "g"}, {"measurement": "Activity", "setting": "Rattus norvegicus [4]", "value": 4.65, "unit": "%"}, {"measurement": "Activity", "setting": "Rattus norvegicus [5]", "value": 1.12, "unit": "%"}, {"measurement": "Activity", "setting": "Rattus norvegicus [6]", "value": 4.31, "unit": "%"}, {"measurement": "Activity", "setting": "Rattus norvegicus [7]", "value": 1.19, "unit": "%"}, {"measurement": "Activity", "setting": "Rattus norvegicus [8]", "value": 0.4, "unit": "%"}, {"measurement": "Activity", "setting": "Rattus norvegicus [9]", "value": 0.94, "unit": "%"}, {"measurement": "fold change (FC)", "setting": "Rattus norvegicus [10]", "value": 2}, {"measurement": "Activity", "setting": "Rattus norvegicus [11]", "value": 0.16, "unit": "%"}, {"measurement": "Activity", "setting": "Rattus norvegicus [12]", "value": 0.93, "unit": "%"}, {"measurement": "Activity", "setting": "Rattus norvegicus [13]", "value": 0.21, "unit": "%"}, {"measurement": "Activity", "setting": "Rattus norvegicus [14]", "value": 9.91, "unit": "%"}, {"measurement": "Activity", "setting": "Rattus norvegicus [15]", "value": 10, "unit": "%"}, {"measurement": "Activity", "setting": "Rattus norvegicus [16]", "value": 6.05, "unit": "%"}, {"measurement": "Activity", "setting": "Rattus norvegicus [17]", "value": 2.45, "unit": "%"}, {"measurement": "Activity", "setting": "Rattus norvegicus [18]", "value": 0.43, "unit": "%"}, {"measurement": "Activity", "setting": "Rattus norvegicus [19]", "value": 0.25, "unit": "%"}, {"measurement": "Activity", "setting": "Rattus norvegicus [20]", "value": 0.016, "unit": "%"}, {"measurement": "Activity", "setting": "Rattus norvegicus [21]", "value": 81, "unit": "%"}, {"measurement": "Activity", "setting": "Rattus norvegicus [22]", "value": 86, "unit": "%"}, {"measurement": "Activity", "setting": "Rattus norvegicus [23]", "value": 18.9, "unit": "g"}, {"measurement": "Activity", "setting": "Rattus norvegicus [24]", "value": 77, "unit": "%"}, {"measurement": "Activity", "setting": "Rattus norvegicus [25]", "value": 46, "unit": "%"}, {"measurement": "Activity", "setting": "Rattus norvegicus [26]", "value": 74, "unit": "%"}, {"measurement": "Activity", "setting": "Rattus norvegicus [27]", "value": 102, "unit": "%"}]}]}
